“Also recorded” adds a separate entry of the source. Read-outs that look alike come from different tables or passages of the source. Non-standard residues stand in square brackets, D forms with d. Residues, ends and D or L forms follow the SMILES beside them. dPhe(4-guanidino) = N=C(N)Nc1ccc(C[C@@H](N)C(=O)O)cc1
What was measured:
human MRGPRX1 [1] = target: T1, human MRGPRX1 (Homo sapiens, UniProt Q96LB2); type: cell-based; conditions: for agonist type at human MRGPRX1: HTS hits, FLIPR calcium 4 Assay Kit; for ligand efficiency (LE): human MRGPRX1 agonists; for fold decrease in agonist potency as compared to 5a: relative to 5a; for agonist activity at MRGPRX1: at concentrations up to 100 μM
Procedure, shortened: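 HEK293 cells stably expressing human MrgprX1 were plated at 25,000 cells/well and grown 2 days. They were loaded with 2 μM Fluo 4AM and 1% Trypan Red in HBSS for 50 min at 37°C, then equilibrated 10 min at room temperature. Serial dilutions in HBSS were added, with BAM 8–22 as positive and HBSS as negative control. FLIPR imaging ran 2 min; read-out was maximum minus minimum fluorescence.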

[2] = tested on: HVA Ca2+ currents in human MRGPRX1-expressing DRG neurons; type: cell-based, mouse; conditions: DRG neurons from MrgprX1 mice
mouse MRGPRC11 [3] = target: T2, mouse MRGPRC11 (Mus musculus, UniProt Q8CIP3); test: Agonist activity at mouse MRGPRC11; type: cell-based; conditions: even at concentration of 40 μM
T2 sequence (Q8CIP3 1-322): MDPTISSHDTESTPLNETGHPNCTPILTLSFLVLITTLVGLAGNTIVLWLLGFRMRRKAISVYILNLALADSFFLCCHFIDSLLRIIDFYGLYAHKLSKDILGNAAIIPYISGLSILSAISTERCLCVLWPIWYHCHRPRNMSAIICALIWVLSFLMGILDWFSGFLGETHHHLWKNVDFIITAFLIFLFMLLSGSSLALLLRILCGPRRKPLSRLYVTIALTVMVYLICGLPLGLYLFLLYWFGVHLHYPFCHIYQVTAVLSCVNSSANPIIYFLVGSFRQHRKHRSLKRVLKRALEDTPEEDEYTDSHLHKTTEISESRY

[4] = tested on: δ-, μ- and κ-opioid receptors; test: Selectivity of MRGPRX1 agonists over opioid receptors; type: binding; conditions: MRGPRX1 versus δ-
[5] = Metabolic stability in mouse liver microsomes; type: in vitro ADME
mouse MRGPRC11 [6] = target: T2, mouse MRGPRC11; conditions: cited from earlier work
human MRGPRX1 [7] = target: T1, human MRGPRX1; conditions: cited from earlier work
rat MRGPRC = conditions: cited from earlier work
neuropathic pain = conditions: rodent models of neuropathic pain; cited from earlier work
[8] = tested on: mechanical and thermal hyperalgesia; conditions: intrathecal (spinal cord) injection, mice; cited from earlier work
[9] = tested on: mechanical and thermal hyperalgesia; conditions: intrathecal (spinal cord) injection, rats; cited from earlier work

T1 sequence (Q96LB2 whole entry): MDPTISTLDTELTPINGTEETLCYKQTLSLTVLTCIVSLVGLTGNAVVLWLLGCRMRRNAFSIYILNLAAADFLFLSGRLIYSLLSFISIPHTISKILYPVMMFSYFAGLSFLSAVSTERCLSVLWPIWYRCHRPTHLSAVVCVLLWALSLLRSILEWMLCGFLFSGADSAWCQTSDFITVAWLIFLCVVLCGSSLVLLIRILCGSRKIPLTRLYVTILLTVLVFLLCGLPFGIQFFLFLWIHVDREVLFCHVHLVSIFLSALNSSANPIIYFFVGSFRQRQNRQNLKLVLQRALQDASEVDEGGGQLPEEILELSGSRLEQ

With `COc1cc(CNc2ccc(C(=N)N)cc2)ccc1OCc1ccccc1` [Compound 5a, 4-(4-(Benzyloxy)-3-methoxybenzylamino)benzimidamide] the “agonist type at human MRGPRX1” value (human MRGPRX1 [1]) was “full agonists”, the “ligand efficiency (LE)” value (human MRGPRX1 [1]) was 0.32–0.33 and the “inhibitory effect on HVA Ca2+ currents” value ([2]; bath application of 10 μM) was “inhibited HVA Ca^2+ currents”.
For `COc1cc(CNc2cccc(C(=N)N)c2)ccc1OCc1ccccc1` [Compound 5b, 3-(4-(Benzyloxy)-3-methoxybenzylamino)benzimidamide], the “fold decrease in agonist potency as compared to 5a” value (shortened to “fold decrease in agonist potency”) (human MRGPRX1 [1]) was 6 fold.
For `COc1cc(CNc2ccccc2C(=N)N)ccc1OCc1ccccc1` [Compound 5c, 2-(4-(Benzyloxy)-3-methoxybenzylamino)benzimidamide], the “agonist activity at MRGPRX1” value (human MRGPRX1 [1]) was “negligible agonist activity”, the “fold decrease in agonist potency” value (human MRGPRX1 [1]) was greater than 100 fold and the “inhibitory effect on HVA Ca2+ currents” value ([2]; bath application of 10 μM) was “no inhibitory effects”.
For `COc1cc(CNc2ccc(C(=N)N)cc2)ccc1OCc1cccnc1` [Compound 5d, 4-(3-Methoxy-4-(pyridin-3-ylmethoxy)benzylamino)benzimidamide], the “fold decrease in agonist potency” value (human MRGPRX1 [1]) was 10 fold.
For `CCCCS(=O)(=O)Nc1cc(C)ccc1Oc1ccc(C(=N)N)cc1` [Compound 11a, 4-(2-(Butylsulfonamido)-4-methylphenoxy)benzimidamide], the “agonist type at human MRGPRX1” value (human MRGPRX1 [1]) was “full agonists” and the “ligand efficiency (LE)” value (human MRGPRX1 [1]) was 0.32–0.33.
With `COc1ccccc1S(=O)(=O)Nc1ccc(C)cc1Oc1ccc2c(N)nccc2c1` [Compound 16, N-(2-(1-Aminoisoquinolin-6-yloxy)-4-methylphenyl)-2-methoxybenzenesulfonamide] the “activity against mouse MRGPRC11” value (mouse MRGPRC11 [3]) was “inactive”, the “selectivity over all three opioid receptors” value [4] was no less than 50 fold and the half-life [5] was less than 15 min.
In the case of `COc1ccccc1S(=O)(=O)Nc1ccc(C)cc1Oc1ccc2sc(N)nc2c1` [Compound 19, N-(2-(2-Aminobenzo[d]thiazol-5-yloxy)-4-methylphenyl)-2-methoxybenzenesulfonamide], the “agonist activity at MRGPRX1” value (human MRGPRX1 [1]) is reported as “negligible agonist activity; also recorded: no agonist activity”.
For `NC(=O)[C@H](Cc1ccccc1)NC(=O)[C@H](N)Cc1ccc(N=C(N)N)cc1` [JHU-58] (H-[dPhe(4-guanidino)]-Phe-NH2), the “agonist activity at mouse MRGPRC11” value (mouse MRGPRC11 [6]) is listed as “full agonist activity”, the “agonist activity at human MRGPRX1” value (human MRGPRX1 [7]; introduction) is listed as “negligible agonist activity” and the “agonist activity at rat MRGPRC” value (rat MRGPRC) is listed as “full agonist activity”. For the same molecule, the “analgesic effects” value (neuropathic pain) was “exhibits analgesic effects”.
In the case of BAM8-22, the “agonist activity at mouse MRGPRC11” value (mouse MRGPRC11 [6]) is given as “full agonist activity”, the “agonist activity at human MRGPRX1” value (human MRGPRX1 [7]) is given as “full agonist activity” and the “agonist activity at rat MRGPRC” value (rat MRGPRC) is given as “full agonist activity”. For the same molecule, the “effect on mechanical and thermal hyperalgesia” value [8] was “attenuate both mechanical and thermal hyperalgesia”, the “inhibitory effect on HVA Ca2+ currents” value ([2]; bath application of 5 μM) was “inhibited HVA Ca^2+ currents” and the “effect on mechanical and thermal hyperalgesia” value [9] was “attenuate both mechanical and thermal hyperalgesia”.

Reference: publication PMC10079166 (Journal of medicinal chemistry, 2019)
